Measured values: ChEMBL document CHEMBL2346637, “Effects of alkyl side chain modification of coenzyme Q10 on mitochondrial respiratory chain function and cytoprotection” (Bioorg Med Chem, 2013)

Assays:
[1] = tested on: CCRF-CEM; experiment: (§1) Blockade of diethyl maleate-induced mitochondrial membrane potential collapse in human CEM cells assessed as cells with intact mitochondrial membrane potential at 0.5 uM incubated for 16 hrs prior to diethyl maleate challenge measured after 120 mins by TMRM-based flow cytometric analysis (reference value: 12%); format: functional
Outline: (§2)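 Pretreatment: CEM cells (5 × 10⁵) with or without compound for 16 h, then 5 mM DEM for 120 min. Cells washed and resuspended in PBS with glucose, stained with 250 nM TMRM for 15 min at 37 °C in the dark, washed, and read at once by flow cytometry (488 nm excitation, FL2-H). 10,000 events per run. Percentage of cells with intact potential taken from the top-right quadrant. FCCP served as depolarized control. Means ± SEM of three independent experiments in duplicate.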

[2] = tested on: CCRF-CEM; experiment: Antioxidant activity in human CEM cells assessed as suppression of diethyl maleate-induced ROS production at 1 uM incubated for 16 hrs prior to diethyl maleate challenge measured after 1 hr by DCFH-DA staining-based flow cytometric analysis relative to untreated control; format: functional
Outline: (§3)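 CEM cells (5 × 10⁵ in 1 mL) preincubated with compound 16 h at 37 °C, 5% CO₂; then 5 mM DEM for 1 h. Cells washed in PBS and loaded with 10 µM DCFH-DA for 25 min at 37 °C in the dark, then washed twice. Read by flow cytometry, 488 nm excitation, FL1-H 530 nm channel, 10,000 events after debris gating.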

[3] = organism: Bos taurus; experiment: Inhibition of NADH oxidase in bovine heart submitochondrial particles at 5 uM after 5 mins by spectrophotometric analysis relative to untreated control; design: scale not given: the % may be the effect or the level left
Outline: (§4)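 Bovine heart SMPs, stored in 0.25 M sucrose/10 mM Tris–HCl pH 7.4, were assayed at 30 µg protein/mL in 50 mM Hepes pH 7.5 with 5 mM MgCl₂ at 30 °C. SMPs pre-equilibrated with inhibitor for 5 min. NADH oxidation followed at 340 nm (ε 6.22 mM⁻¹ cm⁻¹). Initial rates taken from the linear trace and expressed relative to untreated control.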

[4] = Inhibition of NADH-ubiquinone oxidoreductase activity in bovine heart submitochondrial particles using coenzyme Q1 as substrate after 5 mins by spectrophotometric analysis; design: species or system Bos taurus
Outline: (§5)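 Twelve micrograms of bovine heart SMPs incubated 5 min at 39 °C with compound in 50 mM phosphate buffer, pH 7.4, with 0.25 M sucrose, 1 mM MgCl₂, antimycin A and 2 mM KCN. Reaction started with NADH and coenzyme Q₁ (each 50 µM). Decrease in NADH absorbance read at 340 nm. IC₅₀ and maximum achievable inhibition reported.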

[5] = organism: Bos taurus; experiment: Inhibition of NADH oxidase in bovine heart submitochondrial particles at 10 uM after 5 mins by spectrophotometric analysis relative to untreated control; design: scale not given: the % may be the effect or the level left; outline: as §4
[6] = tested on: CCRF-CEM; experiment: Cytoprotective effect in human CEM cells assessed as reduction of diethyl maleate-induced oxidative stress measured cell viability at 5 uM incubated for 17 hrs prior to diethyl maleate challenge measured after 6 hrs by trypan blue exclusion assay relative to untreated control; format: functional
Outline: (§6)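 CEM cells seeded at 5 × 10⁵ cells/mL with compound and held 17 h at 37 °C, 5% CO₂. Oxidative stress then induced with 5 mM DEM for 6 h. Viability counted on a hemocytometer by 0.4% trypan blue exclusion and expressed as percent of untreated control (untreated = 100%). Means ± S.E.M., n = 3.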

[7] = Effect on cellular respiration in rat RGC5 cells assessed as increase in mitochondrial oxygen consumption at 3 uM after 1.5 hrs by fluorescence assay relative to vehicle-treated control; format: functional
Outline: (§7)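 RGC-5 cells (DMEM, 10% FBS, phenol-red free) at 70,000 per well in 384-well oxygen biosensor plates, allowed to attach 20–30 min. Compounds added from DMSO stock via PBS dilution, final 3 or 10 µM, 0.1% DMSO. Six vehicle and six FCCP wells per plate. Incubated at 37 °C, 5% CO₂ for 1.5 or 24 h. Fluorescence read at 485/630 nm and expressed as fold change over vehicle at each time point. Two-tailed t test.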

[8] = tested on: CCRF-CEM; experiment: as §1, with “1” for “0.5”; format: functional; outline: as §2
[9] = organism: Bos taurus; experiment: Inhibition of NADH oxidase in bovine heart submitochondrial particles at 1 uM after 5 mins by spectrophotometric analysis relative to untreated control; design: scale not given: the % may be the effect or the level left; outline: as §4
[10] = Effect on cellular respiration in rat RGC5 cells assessed as increase in mitochondrial oxygen consumption at 10 uM after 1.5 hrs by fluorescence assay relative to vehicle-treated control; format: functional; outline: as §7
[11] = tested on: CCRF-CEM; experiment: Cytoprotective effect in human CEM cells assessed as reduction of diethyl maleate-induced oxidative stress measured cell viability at 1 uM incubated for 17 hrs prior to diethyl maleate challenge measured after 6 hrs by trypan blue exclusion assay relative to untreated control; format: functional; outline: as §6
[12] = tested on: CCRF-CEM; experiment: Cytoprotective effect in human CEM cells assessed as reduction of diethyl maleate-induced oxidative stress measured cell viability at 0.5 uM incubated for 17 hrs prior to diethyl maleate challenge measured after 6 hrs by trypan blue exclusion assay relative to untreated control; format: functional; outline: as §6
[13] = tested on: CCRF-CEM; experiment: Antioxidant activity in human CEM cells assessed as suppression of diethyl maleate-induced ROS production at 2.5 uM incubated for 16 hrs prior to diethyl maleate challenge measured after 1 hr by DCFH-DA staining-based flow cytometric analysis relative to untreated control; format: functional; outline: as §3
[14] = tested on: CCRF-CEM; experiment: Cytoprotective effect in human CEM cells assessed as reduction of diethyl maleate-induced oxidative stress measured cell viability at 0.1 uM incubated for 17 hrs prior to diethyl maleate challenge measured after 6 hrs by trypan blue exclusion assay relative to untreated control; format: functional; outline: as §6
[15] = Effect on cellular respiration in rat RGC5 cells assessed as increase in mitochondrial oxygen consumption at 3 uM after 24 hrs by fluorescence assay relative to vehicle-treated control; format: functional; outline: as §7
[16] = Effect on cellular respiration in rat RGC5 cells assessed as increase in mitochondrial oxygen consumption at 10 uM after 24 hrs by fluorescence assay relative to vehicle-treated control; format: functional; outline: as §7
[17] = organism: Bos taurus; experiment: Inhibition of NADH-ubiquinone oxidoreductase activity in bovine heart submitochondrial particles using coenzyme Q1 as substrate after 5 mins by spectrophotometric analysis relative to untreated control; outline: as §5

CCCCCCCCCCC1=C(C)C(=O)C(OC)=C(OC)C1=O [DECYLUBIQUINONE]
Activity [1]: 78% | Activity [2]: 80% | activity [3]: 83.3% | IC50 [4]: > 30 µM | activity [5]: 61.5% | Activity [6]: 87% | fold change (FC) [7]: 1.19 | Activity [8]: 88% | activity [9]: 93.5% | fold change (FC) [10]: 1.2 | Activity [11]: 79% | Activity [12]: 62% | Activity [13]: 95% | Activity [14]: 69% | fold change (FC) [15]: 0.99 | fold change (FC) [16]: 1.08

COC1=C(OC)C(=O)C(CCCCCCCCCCO)=C(C)C1=O [IDEBENONE]
Activity [1]: 35% | Activity [2]: 45% | activity [3]: 20.3% | IC50 [4]: 5.8 µM | activity [5]: 13.4% | Activity [6]: 74% | fold change (FC) [7]: 1.12 | Activity [8]: 59% | activity [9]: 58.3% | fold change (FC) [10]: 0.99 | Activity [11]: 71% | Imax [17]: 75% | Activity [12]: 38% | Activity [13]: 65% | Activity [14]: 25% | fold change (FC) [15]: 0.98 | fold change (FC) [16]: 0.98

COC1=C(OC)C(=O)C(CCCCCCCCCCC2CCCCC2)=C(C)C1=O
Activity [1]: 84% | Activity [2]: 100% | activity [3]: 81.9% | IC50 [4]: 14.9 µM | activity [5]: 78.7% | Activity [6]: 93% | fold change (FC) [7]: 1.17 | Activity [8]: 91% | activity [9]: 88.3% | fold change (FC) [10]: 1.21 | Activity [11]: 87% | Imax [17]: 55.4% | Activity [12]: 83% | Activity [13]: 100% | Activity [14]: 76% | fold change (FC) [15]: 1.06 | fold change (FC) [16]: 1.51

COC1=C(OC)C(=O)C(CCCCCCCCC(C)(C)C)=C(C)C1=O
Activity [1]: 70% | Activity [2]: 88% | activity [3]: 50.6% | IC50 [4]: 14.7 µM | activity [5]: 36.2% | Activity [6]: 93% | fold change (FC) [7]: 1.08 | Activity [8]: 85% | activity [9]: 68.3% | fold change (FC) [10]: 1.05 | Activity [11]: 72% | Imax [17]: 69% | Activity [12]: 43% | Activity [13]: 100% | Activity [14]: 9% | fold change (FC) [15]: 1.55 | fold change (FC) [16]: 1.16

COC1=C(OC)C(=O)C(CCCCCCCCCCN=[N+]=[N-])=C(C)C1=O
Activity [1]: 50% | Activity [2]: 71% | activity [3]: 75% | IC50 [4]: > 30 µM | activity [5]: 64% | Activity [6]: 92% | fold change (FC) [7]: 1.01 | Activity [8]: 65% | activity [9]: 89.8% | fold change (FC) [10]: 0.97 | Activity [11]: 72% | Activity [12]: 21% | Activity [13]: 87% | Activity [14]: 11% | fold change (FC) [15]: 1.68 | fold change (FC) [16]: 1.01

CCCCCCCCCCCCCCCC1=C(C)C(=O)C(OC)=C(OC)C1=O
Activity [1]: 86% | Activity [2]: 100% | activity [3]: 66.3% | IC50 [4]: > 30 µM | activity [5]: 59.7% | Activity [6]: 94% | fold change (FC) [7]: 1.14 | Activity [8]: 92% | activity [9]: 85.2% | fold change (FC) [10]: 1.15 | Activity [11]: 90% | Activity [12]: 87% | Activity [13]: 100% | Activity [14]: 82% | fold change (FC) [15]: 1.49 | fold change (FC) [16]: 1.52
